Data taken from ChEMBL document CHEMBL1147071, “Bisphosphonates as inhibitors of Trypanosoma cruzi hexokinase: kinetic and metabolic studies” (J Biol Chem, 2007).
pIC50, pKi: −log10 of the molar value. Converted amounts (≈) assume the structure as drawn. The source made the active and inactive calls. The calls are words filed in the database; no cut-off is given here.

What was measured:
[1] = target: T1, Hexokinase (Trypanosoma cruzi, UniProt Q8ST54); test: Inhibition of glycosomal Trypanosoma cruzi hexokinase in presence of D-glucose, 1 mM ATP and 3 mM MgCl2
T1 sequence (Q8ST54 whole entry): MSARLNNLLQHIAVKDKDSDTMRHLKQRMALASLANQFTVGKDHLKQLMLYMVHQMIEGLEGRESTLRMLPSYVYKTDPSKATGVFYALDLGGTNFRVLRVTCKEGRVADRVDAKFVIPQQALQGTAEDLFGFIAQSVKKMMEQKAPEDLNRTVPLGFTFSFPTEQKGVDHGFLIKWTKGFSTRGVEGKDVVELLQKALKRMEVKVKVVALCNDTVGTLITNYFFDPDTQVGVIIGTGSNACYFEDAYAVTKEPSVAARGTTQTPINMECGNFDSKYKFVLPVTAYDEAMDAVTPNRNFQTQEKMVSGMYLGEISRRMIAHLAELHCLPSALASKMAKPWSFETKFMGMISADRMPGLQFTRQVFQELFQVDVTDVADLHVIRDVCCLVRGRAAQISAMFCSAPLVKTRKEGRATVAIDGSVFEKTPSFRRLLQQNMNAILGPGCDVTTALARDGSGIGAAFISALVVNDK
How it was run: (§1)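 Purified intact glycosomes from exponential-phase epimastigotes (latency typically >95%) were permeabilized with digitonin 25 µg mg-1 protein for 1 min, pelleted and resuspended in buffer A (sucrose 225 mM, KCl 20 mM, KH2PO4 10 mM, EDTA 5 mM, Tris-HCl 20 mM, MgCl2 1 mM, pH 7.2). Hexokinase was assayed by coupled NADP+ reduction at 340 nm. Against ATP: 2 mM D-glucose, 3 mM MgCl2. Against glucose: 1 mM ATP, 3 mM MgCl2. Kii and Kis were fitted.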

[2] = target: T1, Hexokinase; test: Inhibition of glycosomal Trypanosoma cruzi hexokinase in presence of D-glucose, 1 mM ATP and 3 mM MgCl2 by competitive inhibition assay; how it was run: as §1
[3] = target: T1, Hexokinase; test: Inhibition of glycosomal Trypanosoma cruzi hexokinase in presence of ATP, 2 mM D-glucose and 3 mM MgCl2 by competitive inhibition assay; how it was run: as §1
[4] = tested on: Trypanosoma cruzi; test: Effect on exogenous cholesterol level in Trypanosoma cruzi epimastigotes at 50 uM; type: functional
How it was run: (§2)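 EP stock epimastigotes grown 120 h in LIT medium with 10% newborn calf serum at 28 °C, with or without compound at the stated concentration. Total lipids were extracted, and free sterols were separated from polar lipids by silicic acid column chromatography. Sterols were quantified by capillary gas-liquid chromatography and mass spectrometry and reported as mass percent of free sterols.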

[5] = tested on: Trypanosoma cruzi; test: Effect on endogenous 24-ethyl-5,7-cholesta-dien-3beta-ol level in Trypanosoma cruzi epimastigotes at 50 uM; type: functional; how it was run: as §2
[6] = tested on: Trypanosoma cruzi; test: Effect on endogenous 24-ethyl-5,7,22-cholesta-trien-3beta-ol level in Trypanosoma cruzi epimastigotes at 50 uM; type: functional; how it was run: as §2
[7] = target: T1, Hexokinase; test: Inhibition of Trypanosoma cruzi hexokinase in presence of ATP, 2 mM D-glucose and 3 mM MgCl2
How it was run: (§3)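 Homogeneous hexokinase purified from exponential-phase epimastigotes. Activity measured spectrophotometrically by coupling to glucose-6-phosphate dehydrogenase and following NADP+ reduction at 340 nm; rates taken from the initial linear slope. Against ATP: 2 mM D-glucose, 3 mM MgCl2. Against D-glucose: 1 mM ATP, 3 mM MgCl2. Substrate and inhibitor were varied, and Kii and Kis were obtained from fitting plus secondary plots.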

[8] = tested on: Trypanosoma cruzi; test: Effect on glucose consumption in digitonin permeablized Trypanosoma cruzi; type: functional, organism-based
How it was run: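 Resuspended with PEP 6 mM, ADP 6 mM, NaHCO3 7 mM and L-malate 1 mM. Preincubated 60 min at 28 °C with varying compound concentrations before 3 mM D-glucose was added. Medium glucose was assayed enzymatically every 15 min; IC50 determined.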

[9] = target: T1, Hexokinase; test: Inhibition of Trypanosoma cruzi hexokinase in presence of D-glucose, 1 mM ATP and 3 mM MgCl2 by competitive inhibition assay; how it was run: as §3
[10] = target: T1, Hexokinase; test: Inhibition of glycosomal Trypanosoma cruzi hexokinase in presence of ATP, 2 mM D-glucose and 3 mM MgCl2; how it was run: as §1
[11] = tested on: Trypanosoma cruzi; test: Effect on endogenous 24-ethyl-5,7-cholesta-dien-3beta-ol level in Trypanosoma cruzi epimastigotes at 100 uM; type: functional; how it was run: as §2
[12] = tested on: Trypanosoma cruzi; test: Growth inhibition of Trypanosoma cruzi epimastigotes; type: functional, organism-based
How it was run: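 EP epimastigotes grown in LIT medium with 10% newborn calf serum at 28 °C, 120 rpm. Compound added from 100-fold stocks at 1-2 × 10^7 cells ml-1. Densities counted by particle counter and hemocytometer. Percent growth factor based on 96 h growth relative to untreated cells; IC50 from non-linear fit; MIC also reported. Triplicates.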

[13] = target: T1, Hexokinase; test: Inhibition of Trypanosoma cruzi hexokinase in presence of D-glucose, 1 mM ATP and 3 mM MgCl2
How it was run: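 Hexokinase purified to homogeneity from exponential-phase T. cruzi epimastigotes. Activity was coupled to glucose-6-phosphate dehydrogenase and read as NADP+ reduction at 340 nm, with initial velocity taken from the slope, linear for at least 5 min. D-glucose was varied at fixed inhibitor levels with 1 mM ATP and 3 mM MgCl2. Kii and Kis came from fitting to a mixed-inhibition equation (intercept/slope secondary plots).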

[14] = tested on: Trypanosoma cruzi; test: Effect on exogenous cholesterol level in Trypanosoma cruzi epimastigotes at 100 uM; type: functional; how it was run: as §2
[15] = target: T1, Hexokinase; test: Inhibition of Trypanosoma cruzi hexokinase in presence of ATP, 2 mM D-glucose and 3 mM MgCl2 by mixed inhibition assay
[16] = tested on: Trypanosoma cruzi; test: Effect on endogenous Ergosta-7-24(24')-dien-3beta-ol level in Trypanosoma cruzi epimastigotes at 20 uM; type: functional; how it was run: as §2
[17] = tested on: Trypanosoma cruzi; test: Inhibition of glucose consumption in Trypanosoma cruzi epimastigotes after 120 hrs; type: functional, organism-based
How it was run: (§4)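 Epimastigotes cultured in LIT medium at 28 °C with agitation, with or without 15 µM compound. Cell proliferation, medium glucose and ammonium (enzymatic assays) and medium pH were followed over time. Triplicates.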

[18] = tested on: Trypanosoma cruzi; test: Effect on endogenous Ergosta-5,7-dien-3beta-ol level in Trypanosoma cruzi epimastigotes at 20 uM; type: functional; how it was run: as §2
[19] = tested on: Trypanosoma cruzi; test: Effect on endogenous 24-ethyl-5,7,22-cholesta-trien-3beta-ol level in Trypanosoma cruzi epimastigotes at 20 uM; type: functional; how it was run: as §2
[20] = tested on: Trypanosoma cruzi; test: Effect on endogenous 24-methyl-5,7,22-cholesta-trien-3beta-ol level in Trypanosoma cruzi epimastigotes at 20 uM; type: functional; how it was run: as §2
[21] = tested on: Trypanosoma cruzi; test: Effect on endogenous Ergosta-5,7-24(24')-trien-3beta-ol level in Trypanosoma cruzi epimastigotes at 20 uM; type: functional; how it was run: as §2
[22] = tested on: Trypanosoma cruzi; test: Reduction in proliferation of Trypanosoma cruzi epimastigotes at 15 uM; type: functional, organism-based; how it was run: as §4
[23] = tested on: Trypanosoma cruzi; test: Effect on endogenous 24-ethyl-5,7-cholesta-dien-3beta-ol level in Trypanosoma cruzi epimastigotes at 20 uM; type: functional; how it was run: as §2
[24] = tested on: Trypanosoma cruzi; test: Effect on exogenous cholesterol level in Trypanosoma cruzi epimastigotes at 20 uM; type: functional; how it was run: as §2
[25] = tested on: Trypanosoma cruzi; test: Inhibition of glucose consumption in Trypanosoma cruzi epimastigotes after 96 hrs; type: functional, organism-based; how it was run: as §4

pKi [1]	pKi [2]	pKi [3]	pKi [7]	pIC50 [8]	pKi [9]	pKi [10]	pIC50 [12]	MIC [12] [µM]	pKi [15]	Structure (SMILES)	Activity [18] [%]	Activity [19] [%]	Activity [20] [%]	Activity [21] [%]	Activity [22]	Activity [23] [%]	Activity [24] [%]	other results
4.36	5.47	4.94	5.37	4.99	5.48	4.98	4.39	200 (≈ 56.6 µg/mL)	5.55	O=P(O)(O)C(O)(Cc1ccncc1)P(=O)(O)O	–	–	–	–	–	–	–	Activity [4]: 70.9%; Activity [5]: 14.5%; Activity [6]: 14.6%; Activity [11]: 6.7%; pKi [13]: 5.22; Activity [14]: 93.3%
4.97	5.54	5.59	5.92	5.92	6.40	–	5.15	20 (≈ 6.92 µg/mL)	6.22	O=P(O)(O)C(Nc1cccc(Br)c1)P(=O)(O)O	18	18.3	31	6	Active	3.4	21.3	Activity [16]: 2%; Activity [17]: Active
5.37	5.62	5.92	5.55	6.21	6.30	5.77	5.19	20 (≈ 7.69 µg/mL)	5.77	CCn1c2ccccc2c2cc(NC(P(=O)(O)O)P(=O)(O)O)ccc21	26.3	19.3	23.4	3.8	Active	8.4	18.8	Activity [25]: Active
